Assays:
Mus musculus [1] = assay: Inhibition of haloperidol-induced catalepsy in Swiss albino mouse assessed as time elapsed until release of forepaw from bar at 100 mg/kg, […] 30 min prior to haloperidol challenge measured after 150 mins by bar test; format: functional; conditions: route intraperitoneal, in the assay text read “ip” for “po”
In short: (§1)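 Adult male pathogen-free Swiss albino mice (18–25 g), n = 5 per group, each used once. Compounds at 100 mg/kg i.p. were given as a suspension in 0.5% gum acacia 30 min before haloperidol 5 mg/kg i.p. Forepaws were placed on a horizontal bar 9 cm high, and descent time was recorded every 30 min for 3 h. Testing ran at 23 ± 1 °C under 20 lux. Values are mean ± S.E.M.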

Mus musculus [2] = assay: Inhibition of haloperidol-induced catalepsy in Swiss albino mouse assessed as time elapsed until release of forepaw from bar at 100 mg/kg, […] 30 min prior to haloperidol challenge measured after 120 mins by bar test; format: functional; conditions: route intraperitoneal, in the assay text read “ip” for “po”; in short: as §1
Mus musculus [3] = assay: Inhibition of haloperidol-induced catalepsy in Swiss albino mouse assessed as time elapsed until release of forepaw from bar at 100 mg/kg, […] 30 min prior to haloperidol challenge measured after 90 mins by bar test; format: functional; conditions: route intraperitoneal, in the assay text read “ip” for “po”; in short: as §1
Brain [4] = assay: Antioxidant activity in haloperidol-stimulated Swiss albino mouse brain assessed as superoxide dismutase level per mg of protein (Rvb= 0.941+/- 0.15 U); format: functional
Mus musculus [5] = assay: Inhibition of haloperidol-induced catalepsy in Swiss albino mouse assessed as time elapsed until release of forepaw from bar at 100 mg/kg, […] 30 min prior to haloperidol challenge measured after 60 mins by bar test; format: functional; conditions: route intraperitoneal, in the assay text read “ip” for “po”; in short: as §1
Mus musculus [6] = assay: Inhibition of haloperidol-induced catalepsy in Swiss albino mouse assessed as time elapsed until release of forepaw from bar at 100 mg/kg, […] 30 min prior to haloperidol challenge measured after 30 mins by bar test; format: functional; conditions: route intraperitoneal, in the assay text read “ip” for “po”; in short: as §1
Brain [7] = assay: Antioxidant activity against GSH in haloperidol-stimulated Swiss albino mouse brain assessed as reduced glutathione level per gm of tissue (Rvb= 6.753 +/- 0.15 ug); format: functional
Mus musculus [8] = assay: Inhibition of haloperidol-induced catalepsy in Swiss albino mouse assessed as time elapsed until release of forepaw from bar at 100 mg/kg, […] 30 min prior to haloperidol challenge measured after 180 mins by bar test; format: functional; conditions: route intraperitoneal, in the assay text read “ip” for “po”; in short: as §1
Brain [9] = assay: Antioxidant activity in haloperidol-stimulated Swiss albino mouse brain assessed as oxidized glutathione peroxidase level per g of protein (Rvb= 0.765+/- 0.13 U); format: functional
Mus musculus [10] = assay: Inhibition of haloperidol-induced catalepsy in Swiss albino mouse at 100 mg/kg, […] 30 min prior to haloperidol challenge by bar test relative to haloperidol control; format: functional; conditions: route intraperitoneal, in the assay text read “ip” for “po”
In short: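 Mice received compound at 100 mg/kg i.p. (in 0.5% gum acacia) 30 min before haloperidol 5 mg/kg i.p., n = 5. The bar test was run every 30 min over 3 h, and descent times were summed as CDT [3 h]. Haloperidol CDT minus vehicle CDT was set as 100% catalepsy, and % inhibition was calculated against it.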

Brain [11] = assay: Antioxidant activity against lipid peroxidation in haloperidol-stimulated Swiss albino mouse brain assessed as malonaldehyde level per mg of protein by lipid peroxidation assay (Rvb= 5.521 +/- 0.23 nmol); format: functional, tissue-based
In short: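 Compound was given 30 min before haloperidol 5 mg/kg i.p. Brain was homogenized in 50 mM Tris-HCl pH 7.4. Homogenate was mixed with SDS, acetic acid and 0.8% TBA, heated 1 h at 95 °C, and extracted into n-butanol/pyridine (15:1). Upper-layer A532 was converted to MDA using ε 1.56 × 10⁵, and protein was measured by Lowry. Results are nmol MDA/mg protein, n = 5.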

Structure (SMILES): CCn1c(=S)sc2c(NC(=S)Nc3ccccc3OC)ncnc21
- Time to forepaw release from bar (Mus musculus [1]): 1.62 min
- catalepsy descent time (Mus musculus [2]): 1.25 min
- catalepsy descent time (Mus musculus [3]): 0.883 min
- Activity (Brain [4]): 1.866 U
- Catalepsy time (forepaw descent time) (Mus musculus [5]): 0.25 min
- descent time (Mus musculus [6]): 0.3 min
- Activity (Brain [7]): 11.672 µg
- Catalepsy duration (time to release forepaw from bar) (Mus musculus [8]): 2.4 min
- Activity (Brain [9]): 1.331 U
- inhibition (INH) (Mus musculus [10]): 23.7%
- Activity (Brain [11]): 3.12 nmol

Structure (SMILES): COc1ccccc1NC(=O)Nc1ncnc2c1sc(=S)n2-c1ccccc1
- Time to forepaw release from bar (Mus musculus [1]): 1.38 min
- catalepsy descent time (Mus musculus [2]): 1.48 min
- catalepsy descent time (Mus musculus [3]): 0.95 min
- Activity (Brain [4]): 1.992 U
- Catalepsy time (forepaw descent time) (Mus musculus [5]): 0.817 min
- descent time (Mus musculus [6]): 0.433 min
- Activity (Brain [7]): 14.362 µg
- Catalepsy duration (time to release forepaw from bar) (Mus musculus [8]): 1.57 min
- Activity (Brain [9]): 1.134 U
- inhibition (INH) (Mus musculus [10]): 23.4%
- Activity (Brain [11]): 3.2 nmol

Structure (SMILES): COc1ccccc1NC(=S)Nc1ncnc2c1sc(=S)n2-c1ccccc1
- Time to forepaw release from bar (Mus musculus [1]): 1.87 min
- catalepsy descent time (Mus musculus [2]): 1.8 min
- catalepsy descent time (Mus musculus [3]): 1.3 min
- Activity (Brain [4]): 2.35 U
- Catalepsy time (forepaw descent time) (Mus musculus [5]): 0.733 min
- descent time (Mus musculus [6]): 0.417 min
- Activity (Brain [7]): 14.2 µg
- Catalepsy duration (time to release forepaw from bar) (Mus musculus [8]): 1.82 min
- Activity (Brain [9]): 1.6 U
- inhibition (INH) (Mus musculus [10]): 28.5%
- Activity (Brain [11]): 2.75 nmol

Structure (SMILES): CCn1c(=S)sc2c(NC(=O)Nc3ccccc3OC)ncnc21
- Time to forepaw release from bar (Mus musculus [1]): 2.25 min
- catalepsy descent time (Mus musculus [2]): 1.5 min
- catalepsy descent time (Mus musculus [3]): 0.667 min
- Activity (Brain [4]): 1.81 U
- Catalepsy time (forepaw descent time) (Mus musculus [5]): 0.517 min
- descent time (Mus musculus [6]): 0.583 min
- Activity (Brain [7]): 14 µg
- Catalepsy duration (time to release forepaw from bar) (Mus musculus [8]): 2.62 min
- Activity (Brain [9]): 1.54 U
- inhibition (INH) (Mus musculus [10]): 29.3%
- Activity (Brain [11]): 2.81 nmol
